According to ChEMBL document CHEMBL4334452, “Monosaccharide Analogues of Anticancer Peptide R-Lycosin-I: Role of Monosaccharide Conjugation in Complexation and the Potential of Lung Cancer Targeting and Therapy” (J Med Chem, 2019):
Active and inactive are the calls of the source. No cut-off for these calls is given here. *1 amine or outer side, *2 acyl side, *3 side chain or, on linkers, in order; H or OH if unused. Where a SMILES comes first, the peptide text is derived from it. The star is where a group is joined. X4 = CC(=O)N[C@H]1[C@H](OCCCN*)O[C@H](CO)[C@@H](O)[C@@H]1O; X3 = OC[C@H]1O[C@H](OCCCN*)[C@@H](O)[C@@H](O)[C@@H]1O; X1 = OC[C@H]1O[C@@H](OCCCN*)[C@H](O)[C@@H](O)[C@H]1O; X2 = O[C@@H]1[C@@H](O)[C@H](OCCCN*)OC[C@@H]1O; Glutaryl = O=C(CCCC(=O)[*:2])[*:1]

What was measured:
HEK-293T [1] = test: Cytotoxicity against HEK293T cells assessed as reduction in cell viability measured after 24 hrs by CCK8 assay; type: cell-based, Homo sapiens; conditions: for Activity: human, hek-293t
Procedure, shortened: (§1)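 Cells (A549, H460, H1437, PC-3, HGC-27, MDA-MB-231, HEK-293T, L-02) seeded at about 2×10^3/well and grown overnight. Treated 24 h with a peptide concentration series in serum-free medium. Viability by CCK-8; IC50 taken as 50% inhibition versus untreated cells. Average of three experiments, each in triplicate.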

[2] = target: T1, Solute carrier family 2, facilitated glucose transporter member 1 (Homo sapiens) (UniProt P11166); test: Binding affinity to GLUT1 in human A549 cells assessed as cytotoxicity by measuring reduction in cell viability measured after 24 hrs by CCK8 assay; type: cell-based; procedure, shortened: as §1
T1 sequence (whole entry): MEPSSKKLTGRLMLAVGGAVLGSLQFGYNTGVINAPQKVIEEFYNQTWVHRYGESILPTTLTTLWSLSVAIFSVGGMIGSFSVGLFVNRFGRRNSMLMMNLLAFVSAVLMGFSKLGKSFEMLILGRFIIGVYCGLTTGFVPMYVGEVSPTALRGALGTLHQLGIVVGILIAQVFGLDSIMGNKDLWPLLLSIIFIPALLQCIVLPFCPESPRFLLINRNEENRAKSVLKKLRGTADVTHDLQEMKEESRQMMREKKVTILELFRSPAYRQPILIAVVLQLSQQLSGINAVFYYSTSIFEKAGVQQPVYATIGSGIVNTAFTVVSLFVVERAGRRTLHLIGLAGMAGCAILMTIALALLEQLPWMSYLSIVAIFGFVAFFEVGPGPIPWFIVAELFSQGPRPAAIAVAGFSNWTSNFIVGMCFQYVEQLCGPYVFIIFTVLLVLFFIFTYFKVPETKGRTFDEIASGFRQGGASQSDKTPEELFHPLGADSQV

[3] = target: T1, Solute carrier family 2, facilitated glucose transporter member 1 (Homo sapiens); test: Binding affinity to GLUT1 in human A549 cells assessed as cytotoxicity by measuring reduction in cell viability at 15 uM by trypan blue staining-based assay
Procedure, shortened: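 A549 cells stained with trypan blue after peptide treatment at 15 µM. Dead cells appear blue and live cells unstained; live cells were counted.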

[4] = target: T1, Solute carrier family 2, facilitated glucose transporter member 1 (Homo sapiens); test: Binding affinity to GLUT1 in human A549 cells assessed as cytotoxicity by measuring reduction in cell viability at 12.5 uM measured after 2 hrs in absence of GLUT1 inhibitor STF-31 by CCK8 assay; type: cell-based
Procedure, shortened: (§2)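 A549 cells at 2×10^3/well, grown overnight, then preincubated 4 h in F12K/10% FBS with or without STF-31 (1 µM final). […] Incubated a further 2 h at 37 °C; viability by CCK-8.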

[5] = target: T1, Solute carrier family 2, facilitated glucose transporter member 1 (Homo sapiens); test: Binding affinity to GLUT1 in human A549 cells assessed as cytotoxicity by measuring reduction in cell viability at 12.5 uM measured after 2 hrs in presence of GLUT1 inhibitor STF-31 by CCK8 assay; type: cell-based; procedure, shortened: as §2
[6] = target: T1, Solute carrier family 2, facilitated glucose transporter member 1 (Homo sapiens); test: Binding affinity to GLUT1 in human A549 cells assessed as cytotoxicity at 12.5 uM measured after 2 hrs by LDH release assay; type: cell-based
Procedure, shortened: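 A549 cells at 2×10^3/well, allowed to adhere overnight, then exposed to peptide over a concentration series for 2 h. LDH release measured with a kit, absorbance at 490 nm. 1% Triton X-100 taken as 100% release; n=3.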

HEK-293T [7] = test: Cytotoxicity against HEK293T cells at 12.5 uM measured after 2 hrs by LDH release assay; type: cell-based; conditions: human

Row | Compound | Activity (HEK-293T [1]) | Activity [2] | Activity [3] | IC50 (HEK-293T [1]; Homo sapiens, HEK-293T) [µM] | Activity [4] | Activity [5] | Activity [6] | Activity (HEK-293T [7])
1 | CC[C@H](C)[C@H](NC(=O)[C@H](Cc1ccccc1)NC(=O)[C@H](CCCNC(=N)N)NC(=O)[C@H](C)NC(=O)[C@@H](NC(=O)[C@H](CO)NC(=O)[C@H](CCCNC(=N)N)NC(=O)[C@H](CCSC)NC(=O)[C@H](C)NC(=O)[C@H](CCCNC(=N)N)NC(=O)[C@H](Cc1ccccc1)NC(=O)[C@H](Cc1c[nH]c2ccccc12)NC(=O)CNC(=O)[C@H](CCCNC(=N)N)NC(=O)CCCC(=O)NCCCO[C@H]1O[C@H](CO)[C@@H](O)[C@H](O)[C@@H]1O)[C@@H](C)CC)C(=O)N[C@@H](C)C(=O)N[C@@H](CCCNC(=N)N)C(=O)N[C@@H](CCC(=O)O)C(=O)N[C@@H](CCCNC(=N)N)C(=O)N[C@@H](CC(C)C)C(=O)N[C@@H](CCCNC(=N)N)C(=O)N[C@@H](CCC(=O)O)C(=O)N[C@@H](Cc1cnc[nH]1)C(=O)N[C@@H](CC(C)C)C(=O)O ({X3-Glutaryl}-RGWFRAMRSIARFIARERLREHL-OH) | Non-Toxic | inactive | inactive |  |  |  |  | 
2 | CC[C@H](C)[C@H](NC(=O)[C@H](Cc1ccccc1)NC(=O)[C@H](CCCNC(=N)N)NC(=O)[C@H](C)NC(=O)[C@@H](NC(=O)[C@H](CO)NC(=O)[C@H](CCCNC(=N)N)NC(=O)[C@H](CCSC)NC(=O)[C@H](C)NC(=O)[C@H](CCCNC(=N)N)NC(=O)[C@H](Cc1ccccc1)NC(=O)[C@H](Cc1c[nH]c2ccccc12)NC(=O)CNC(=O)[C@H](CCCNC(=N)N)NC(=O)CCCC(=O)NCCCO[C@@H]1O[C@H](CO)[C@@H](O)[C@H](O)[C@H]1NC(C)=O)[C@@H](C)CC)C(=O)N[C@@H](C)C(=O)N[C@@H](CCCNC(=N)N)C(=O)N[C@@H](CCC(=O)O)C(=O)N[C@@H](CCCNC(=N)N)C(=O)N[C@@H](CC(C)C)C(=O)N[C@@H](CCCNC(=N)N)C(=O)N[C@@H](CCC(=O)O)C(=O)N[C@@H](Cc1cnc[nH]1)C(=O)N[C@@H](CC(C)C)C(=O)O ({X4-Glutaryl}-RGWFRAMRSIARFIARERLREHL-OH) | Non-Toxic | inactive | inactive |  |  |  |  | 
3 | CC[C@H](C)[C@H](NC(=O)[C@H](Cc1ccccc1)NC(=O)[C@H](CCCNC(=N)N)NC(=O)[C@H](C)NC(=O)[C@@H](NC(=O)[C@H](CO)NC(=O)[C@H](CCCNC(=N)N)NC(=O)[C@H](CCSC)NC(=O)[C@H](C)NC(=O)[C@H](CCCNC(=N)N)NC(=O)[C@H](Cc1ccccc1)NC(=O)[C@H](Cc1c[nH]c2ccccc12)NC(=O)CNC(=O)[C@H](CCCNC(=N)N)NC(=O)CCCC(=O)NCCCO[C@@H]1O[C@H](CO)[C@H](O)[C@H](O)[C@H]1O)[C@@H](C)CC)C(=O)N[C@@H](C)C(=O)N[C@@H](CCCNC(=N)N)C(=O)N[C@@H](CCC(=O)O)C(=O)N[C@@H](CCCNC(=N)N)C(=O)N[C@@H](CC(C)C)C(=O)N[C@@H](CCCNC(=N)N)C(=O)N[C@@H](CCC(=O)O)C(=O)N[C@@H](Cc1cnc[nH]1)C(=O)N[C@@H](CC(C)C)C(=O)O ({X1-Glutaryl}-RGWFRAMRSIARFIARERLREHL-OH) |  |  | Active | 8.3 | Active | Active | Active | Toxic
4 | CC[C@H](C)[C@H](NC(=O)[C@H](Cc1ccccc1)NC(=O)[C@H](CCCNC(=N)N)NC(=O)[C@H](C)NC(=O)[C@@H](NC(=O)[C@H](CO)NC(=O)[C@H](CCCNC(=N)N)NC(=O)[C@H](CCSC)NC(=O)[C@H](C)NC(=O)[C@H](CCCNC(=N)N)NC(=O)[C@H](Cc1ccccc1)NC(=O)[C@H](Cc1c[nH]c2ccccc12)NC(=O)CNC(=O)[C@H](CCCNC(=N)N)NC(=O)CCCC(=O)NCCCO[C@@H]1OC[C@H](O)[C@H](O)[C@H]1O)[C@@H](C)CC)C(=O)N[C@@H](C)C(=O)N[C@@H](CCCNC(=N)N)C(=O)N[C@@H](CCC(=O)O)C(=O)N[C@@H](CCCNC(=N)N)C(=O)N[C@@H](CC(C)C)C(=O)N[C@@H](CCCNC(=N)N)C(=O)N[C@@H](CCC(=O)O)C(=O)N[C@@H](Cc1cnc[nH]1)C(=O)N[C@@H](CC(C)C)C(=O)O ({X2-Glutaryl}-RGWFRAMRSIARFIARERLREHL-OH) |  |  | Active |  | Active | Active | Active | Toxic
